Source: PubChem
Sampled rows, rich in hits. Any-hit rate of the full collection: about 7.2%.
E coli WT exp = blocks growth of wild type E. coli BW25113; hit rate 0.15% among 98,000; OD600 absorbance; growth inhibition, % at 100 µM;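 active = growth inhibition above about 50% at one test dose, limit read from the data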;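 also: growth measured after 20 h incubation at 37 °C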
PostGolgi yeast = growth inhibition of a yeast mutant, post-Golgi transport screen; post-Golgi transport phenotypic cell assay; inhibition, % at 10 µM; hit rate 0.9% among 98,000; AID 739;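 also: yeast cells grown in 1536-well plates; yeast grown about 18 h at 30C before absorbance read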
PostGolgi ctrl = inhibits growth of the yeast control strain | efflux-deficient yeast background strain, growth absorbance A615, 16 h | inhibition, % at 10 µM | hit rate 5% among 98,000
Ecoli tolC = blocks growth of E. coli BW25113 tolC mutant; OD615; growth inhibition, % at 10 µM (by protocol); hit rate 2.2% among 65,000; AID 573;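 active = growth inhibition at or above a cutoff equal to the mean over every tested compound plus 3 SD, cut at about 60% in these data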;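 also: growth measured after 20 h incubation at 37 °C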
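Signal: optical density read at 615 nm; Assay system: E. coli ΔtolC::kan strain BW25113; Times: 20 h incubation with compound, 37 °C; Dosing: 10 µM final, single dose.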
PLAP activator = activators of human placental alkaline phosphatase | P05187 | purified PLAP enzyme, luminescent substrate read-out; active compounds read high | hit rate 1.2% among 96,000 | activation fold at 20 µM; in the data active = activation fold above about 2
Target sequence (P05187 whole entry, looked up): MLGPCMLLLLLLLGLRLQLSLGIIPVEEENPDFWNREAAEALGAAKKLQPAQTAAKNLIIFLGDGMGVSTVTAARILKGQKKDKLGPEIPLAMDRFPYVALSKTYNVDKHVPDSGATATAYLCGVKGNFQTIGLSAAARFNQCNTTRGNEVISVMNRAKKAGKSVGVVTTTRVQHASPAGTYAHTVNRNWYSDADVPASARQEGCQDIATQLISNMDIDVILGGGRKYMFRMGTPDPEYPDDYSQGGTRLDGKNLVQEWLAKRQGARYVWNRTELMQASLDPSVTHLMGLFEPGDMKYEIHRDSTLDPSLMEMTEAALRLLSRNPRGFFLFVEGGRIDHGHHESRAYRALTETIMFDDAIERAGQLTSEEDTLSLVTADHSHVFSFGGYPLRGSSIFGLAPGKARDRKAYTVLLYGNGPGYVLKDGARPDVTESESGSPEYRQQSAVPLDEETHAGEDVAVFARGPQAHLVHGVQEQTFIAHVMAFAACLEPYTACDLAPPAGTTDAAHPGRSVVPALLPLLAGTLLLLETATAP
* hit, by the source's call; nt = not tested or not shown. Rule as the data show it, unless noted: active = inhibition above about 30%; inactive = the rest.

SMILES	E coli WT exp	PostGolgi yeast	PostGolgi ctrl	Ecoli tolC	PLAP activator
CCOc1cccc(SCc2noc(C(=O)NCCOC)c2C(=O)O)c1	2.0	0.3	33.4*	nt	1.2
CCOc1cc(/C=N/NC(N)=S)cc(Br)c1OCc1ccccc1C	-6.0	2.5	66.6*	nt	1.2
Cc1ccc(CCP(=O)(O)CN2CCCCC2)cn1	nt	nt	nt	-13.8	nt
CCNC(=O)NC(=O)CSc1nc2ccccc2n1CCOC	-5.0	1.4	13.9	nt	1
O=C(CCSCc1ccccc1Cl)N1CCN(c2cccc(Cl)c2)CC1	-14.0	-3.2	15.5	nt	1.1
Brc1ccc(-c2csc(-c3c[nH]c4ccccc34)n2)cc1	-20.0	-4.3	23.9	nt	1
Cc1sc2c(=O)n3c(nc2c1C(=O)NC1CCCCC1)CCCCC3	-9.0	19.6	25.3	nt	0.9
COc1cccc(NC(=O)CCc2nc(-c3ccccc3F)no2)c1	7.0	-12.9	-0.5	nt	0.8
CCn1c(SCC(=O)NCc2ccccc2)nc2ccccc2c1=O	-4.0	2.1	6.6	-17.1	0.9
CC(CO)Nc1nc(SCc2ccccc2)nc2sc3c(c12)CCC3 (stereo not drawn)	-15.0	1.1	49.7*	nt	1
CCCCNC(=O)Nc1ccc(Br)cn1	9.0	-0.3	11.3	7.9	1
OCCCc1nc2ccccc2n1CCc1ccccc1	-5.0	5.0	9.5	3.3	nt
O=C(c1cccc(F)c1)N1CCN(C(=O)c2cc(-c3ccc(Cl)cc3Cl)on2)CC1	-14.0	10.5	22.4	64.2*	1.4
NC(=O)c1cc(-c2ccccc2)nc(N2CCOCC2)n1	2.0	15.2	4.8	9.4	1
NC(N)=N/N=C/c1ccc(OCc2ccccc2)cc1	99.0*	3.1	8.3	nt	1.1
Cc1[nH][nH]c(=O)c1C(c1ccc(-c2ccc(Cl)cc2Cl)o1)c1c(C)[nH][nH]c1=O	5.0	8.0	19.3	nt	2.7*
CC(=O)N(CCC(Cc1ccccc1)c1ccc2c(c1)OCO2)Cc1ccc(Cl)cc1 (stereo not drawn)	-10.0	-3.4	36.4*	nt	1.5
CCn1c(CSc2nc3ccccc3s2)nnc1SCC(=O)c1ccc(Cl)cc1	-5.0	-9.0	42.6*	nt	1.3
COC(=O)c1ccc(NCCc2csc(-c3ccc(C)cc3)n2)c([N+](=O)[O-])c1	-13.0	12.1	-4.4	nt	1
COc1ccc(S(=O)(=O)N(CC(=O)NCc2ccco2)C2CCCCC2)cc1OC	-5.0	-9.6	1.4	-8.8	1.2
CC(C)n1c(SCC(N)=O)nc2c1c(=O)n(C)c(=O)n2C	1.0	1.7	9.7	-7.9	0.9
CN(C)c1ccc(C2C3C(=O)NC(=O)C3ON2c2ccc(Cl)cc2)cc1 (stereo not drawn)	4.0	-4.2	28.6	13.6	1.4
COc1ccc(CCN2C(=S)NC3CC2(C)Oc2ccc([N+](=O)[O-])cc23)cc1OC (stereo not drawn)	-1.0	4.5	23.4	nt	1
CCOc1ccc(CNC(=S)N/N=C\c2ccc([N+](=O)[O-])cc2)cc1	-2.0	1.6	40.0*	nt	nt
CN(C)S(=O)(=O)N1CCN(CC(O)COc2ccc3cc(Br)ccc3c2)CC1 (stereo not drawn)	-2.0	7.2	41.1*	49.7	1.4
SMILES	E coli WT exp	PostGolgi yeast	PostGolgi ctrl	Ecoli tolC	PLAP activator
CC(C)Sc1nc2c(c(=O)n(C)c(=O)n2C)n1Cc1ccc(Cl)cc1	-1.0	-4.0	76.6*	43.8	1.1
Cc1c(NC(=O)Cn2cnc3c(=O)n(C)c(=O)n(C)c32)cccc1-c1nc2ccccc2o1	nt	nt	nt	0.9	nt
O=c1cc(-c2c(F)c(F)c(F)c(F)c2F)oc2ccccc12	0.0	3.4	8.1	nt	0.7
Cc1nn2c(N3CCOCC3)c3c(nc2c1-c1ccccc1)CCCC3	1.0	0.6	78.7*	7.0	1.5
CSc1ccccc1C(=O)NC1CCCCCC1	7.0	0.8	-5.3	nt	1
COc1ccc(/C=C2\SC(=S)N(NC(=O)c3csc4c3CCCC4)C2=O)cc1	-7.0	36.8*	5.0	nt	1.1
Cc1cc(C)c(-c2cc(C(=O)Nc3c(C)n(C)n(-c4ccccc4)c3=O)[nH]n2)c(O)c1	8.0	-11.2	-0.1	-11.7	2.2*
O=C(Cc1cccc2ccccc12)N/N=C/c1ccc(Sc2nc3ccccc3s2)o1	-12.0	7.4	34.8*	nt	1.2
COc1ccccc1-c1cc(C(F)(F)F)nc(NCc2ccco2)n1	4.0	-3.2	31.1*	16.2	1.1
COc1cc(C2c3c(-c4cc(C)cc(C)c4O)n[nH]c3C(=O)N2CCCO)cc(OC)c1OC (stereo not drawn)	-7.0	6.4	-1.2	-29.6	2.1*
COc1ccc(NCc2nnc(SCC(=O)Nc3cc(C(F)(F)F)ccc3Cl)o2)cc1	8.0	7.0	1.7	2.4	2.3*
CCn1c(O)c(/C=N/N=C/c2ccccc2)c2ccc(C3=NNC(=O)CC3)cc21	-16.0	2.9	47.6*	nt	1.2
CCOC(=O)N1CCC(N2CCN(S(=O)(=O)c3ccc4ccccc4c3)CC2)CC1	-1.0	-9.1	-6.5	nt	1.6
CC(C)c1ccc(NC(=O)C2C3C=CC4(CN(CCCN5CCOCC5)C(=O)C24)O3)cc1 (stereo not drawn)	1.0	5.2	7.5	4.7	1.1
CC(=O)c1c(C)n([O-])c2cc(C)ccc2[n+]1=O	46.0	1.3	4.7	91.5*	0.9
O=C1CCC(c2ccccc2)N1C(=O)c1cccnc1 (stereo not drawn)	-4.0	-1.0	-2.7	1.3	nt
CN(C)S(=O)(=O)c1cc(S(=O)(=O)N(C)C)c(Cl)cc1N	-1.0	4.3	-1.4	-1.9	1.1
CC(=O)Nc1nc(SCc2ccc(Cl)cc2Cl)n[nH]1	5.0	14.5	-1.9	nt	1
Cc1sc2nc(SCC(=O)c3cc(C)n(CC4CCCO4)c3C)n(C(C)C)c(=O)c2c1C (stereo not drawn)	-3.0	-3.9	30.4*	-1.1	1.4
O=C(Nc1ccc(Cl)cn1)c1ccc(-c2cc(Cl)ccc2Cl)o1	-5.0	2.5	-1.0	nt	0.9
COC(=O)c1c(NC(=O)c2nc3ccccc3s2)sc2c1CCN(C(C)=O)C2	-4.0	6.0	26.4	20.5	2.1*
CCOc1ccc(CCN2C(=O)C3C4C=CC(C4)C3C2=O)cc1OCC (stereo not drawn)	2.0	2.4	5.0	-2.2	1.1
CC1CCc2c(C(=O)Oc3cccc(-n4cnnn4)c3)csc2C1 (stereo not drawn)	-19.0	10.2	25.8	68.9*	1.1
C#CCSc1nnc(-c2cccc3ccccc23)o1	nt	nt	nt	97.3*	nt
CCOC(=O)CCCCC(=O)c1[nH]c(=O)[nH]c1CSc1nc(C)cc(C)n1	-8.0	0.6	2.4	-9.4	2*
SMILES	E coli WT exp	PostGolgi yeast	PostGolgi ctrl	Ecoli tolC	PLAP activator
CCCn1c(SCCc2ccccc2)nc2c1c(=O)[nH]c(=O)n2C	-5.0	1.5	20.0	-1.9	1.1
COC(=O)CSc1nc(N)c(C#N)c(-c2ccco2)c1C#N	-10.0	-5.3	31.7*	nt	1
CC(CCc1ccccc1)NC(=O)c1cccs1 (stereo not drawn)	1.0	3.8	16.2	nt	0.9
C/C=C/Cn1c(SCCCc2ccccc2)nc2c1c(=O)[nH]c(=O)n2C	-4.0	4.9	41.3*	40.4	1.2
O=C(Nc1cccc2ccccc12)c1ccc(Cn2cc(Cl)cn2)cc1	-7.0	-18.9	38.5*	nt	1
COc1cccc(C2(CSc3nnc(-c4cc(OC)c(OC)c(OC)c4)o3)OCCO2)c1	-14.0	3.9	18.8	nt	1.3
